CSN inh: inhibitors of human CSN-mediated cullin deneddylation | Purified CSN, SCF-Nedd8-OG deneddylation, fluorescence polarization | inhibition, % at 12.5 µM | 360,000 tested, 0.38% active | AID 651999;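 active = pattern-corrected inhibition above about 35%, with an unprinted fluorescence ratio check between 0.5 and 1.5, limit read from the data, passing the limit was not always enough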;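 also: 0% = enzyme with substrate and 100% = substrate without enzyme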
Target sequence (Q92905 whole entry, looked up, one chain of several): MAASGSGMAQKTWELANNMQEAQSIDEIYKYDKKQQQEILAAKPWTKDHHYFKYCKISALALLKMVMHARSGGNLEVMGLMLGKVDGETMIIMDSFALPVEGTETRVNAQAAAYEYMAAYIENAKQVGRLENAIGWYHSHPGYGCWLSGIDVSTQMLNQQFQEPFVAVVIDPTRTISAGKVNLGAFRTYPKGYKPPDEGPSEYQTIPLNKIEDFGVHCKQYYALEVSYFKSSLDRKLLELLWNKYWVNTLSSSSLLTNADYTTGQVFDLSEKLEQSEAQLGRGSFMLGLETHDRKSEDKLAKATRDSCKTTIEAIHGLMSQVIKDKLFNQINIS
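Test system: purified human Csn5 enzyme expressed in HEK293T cells. Amount: 0.24 nM enzyme. Reagent: SCFSkp2-Nedd8OG substrate at 10 nM final. Schedule: 90 min incubation of compound, enzyme and substrate at room temperature. Detection: fluorescence polarization. Read-out: % inhibition of substrate cleavage by Csn5.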
TPT1 inhibitor: blocks Candida albicans tRNA 2'-phosphotransferase; recombinant caTPT1, FP RNA substrate dephosphorylation; inhibition, % at 5 µM; 300,000 tested, 0.81% active; AID 1962;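 active = inhibition above the mean of all tested compounds plus 3 SD, set per screening campaign, cut at about 24% in these data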;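 also: plate controls were DMSO alone for no effect and ferristatin control at 100 nM for full effect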
Rtt109 Vps75: C. albicans Rtt109 histone acetyltransferase inhibition; AID 540336; purified Rtt109/Vps75, ThioGlo CoA-SH fluorescence, 4 h; inhibition, % at 34.9 µM; 330,000 tested, 0.16% active; Q5AAJ8;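 active = inhibition of at least 50% in every replicate; inconclusive = best replicate reaches 50% inhibition but some replicates fall short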
HNF4A DNA FP: change in binding of human HNF4 alpha to DNA; P41235; HNF4a-FITC DNA binding, fluorescence polarization, 1 h; activity change, % at 10 µM; 360,000 tested, 0.3% active; AID 1224865; in the data active = activity change above about 30%, passing the limit was not always enough
Starred values were filed as active, the others as inactive; u = inconclusive; x = not tested or not shown; + = active, no number; ! = not active in a repeat. Rows were chosen to be rich in hits. Some 1.2% of all compounds tested hit in one or more screens of this group.

SMILES	CSN inh	TPT1 inhibitor	Rtt109 Vps75	HNF4A DNA FP
COc1cccc(/C=C/C(=O)OCC(=O)c2ccc(Br)cc2)c1	2.9	x	x	0.1
COc1ccc(S(=O)(=O)N2CCCCC2)cc1NC(=O)C1CC1(Cl)Cl (centres undefined)	1.8	x	x	-1.6
CSCCC(NC(=O)c1ccc([N+](=O)[O-])cc1Cl)C(=O)OC1CCCCC1=O (centres undefined)	-4.6	-2.1	-5.4	-4.4
CN1/C(=C\C(=O)Nc2ccc(F)cc2)C(C)(C)c2ccccc21	4.2	-2.7	-8.0	-1.1
CCOc1ccc(C2NC(=O)C(C#N)=C(S)N2c2ccc(C)cc2)cc1OC (centres undefined)	0.6	1.2	u	30.6*
COc1cc(C2C3CN(C)CC=C3C(C#N)=C(N)C2(C#N)C#N)ccc1OC(C)C (centres undefined)	-8.7	4.4	-8.8	-34.3
CC(C)CCNC(=O)C1CCCN(S(=O)(=O)c2ccc3c(c2)CC(C)N3C(=O)C2CC2)C1 (centres undefined)	0.2	-2.9	23.1	-0.7
O=C(O)c1cccc(-n2sc3ccccc3c2=O)c1	-3.5	x	178.3*	4.1
Cc1ccc(/C=C2/SC(=S)N(C3CCCCC3)C2=O)o1	28.9	15.1	16.4	33.7*
Cc1cc(=O)oc2cc(NC(=O)COc3ccccc3[N+](=O)[O-])ccc12	70.8*	x	15.8	-1.9
O=C1NC(=O)/C(=C\c2ccc(OCc3cnc(Cl)s3)cc2)S1	37.3*	-0.2	-7.3	-5.8
CN1CCN(C(c2ccccn2)c2cc(Cl)c3cccnc3c2O)CC1 (centres undefined)	0.6	1.1	55.8*	3.6
CCc1ccc(NC(=O)c2cc(S(=O)(=O)N3CCCC3)ccc2F)cc1	0.5	x	x	2.0
CCOc1ccc(Nc2nc(N)c3ccccc3n2)cc1	4.1	x	1.6	60.1*
CCN(CC)C(=O)C1=C(C)N(Cc2ccc(C(C)(C)C)cc2)C(=O)C(CC(=O)NC(c2ccccc2)c2ccccc2)C1 (centres undefined)	+	x	x	5.1
O=C(COc1ccccc1[N+](=O)[O-])Nc1ccc2oc(=O)ccc2c1	-3.4	-0.2	-8.2	2.2
Cc1ccc(NS(=O)(=O)c2cc([N+](=O)[O-])ccc2NNC(=S)Nc2cc(C)ccc2C)c(C)c1	7.2	8.3	12.4	13.7
COC(=O)Cn1c(C)c(/C=C/c2cc[n+](C)cc2)c2ccccc21	69.5*	x	-4.0	127.7
COc1cc(C2c3c([nH]c(=O)[nH]c3=O)Nc3ccc4ccccc4c32)cc(OC)c1OC (centres undefined)	66.2*	1.8	1.0	-4.9
COc1ccc2c(c1)CCc1c(C(=O)Nc3cc(C)n(Cc4ccc(Cl)cc4)n3)noc1-2	91.4*	-0.6	3.3	-5.0
CCC(/C=C1\Oc2ccc(OC)cc2N1C)=C\c1sc2ccccc2[n+]1CCCS(=O)(=O)[O-]	73.2*	x	7.1	169.7
O=c1oc2c3c4c(cc2c(C(F)(F)F)c1CCN1CCOCC1)CCCN4CCC3	12.1	-1.1	-7.2	-19.4
CCNC(=O)C1(C)CCN(Cc2csc(-c3ccccc3)n2)C1 (centres undefined)	0.1	x	x	-3.5
Cc1ccc(C2=C/C(=C/c3cccs3)C(=O)O2)cc1	48.9*	7.7	29.6	88.7
CC1(C(=O)NS(=O)(=O)Cc2cccc(Cl)c2)CCN1C(=O)Cc1cccs1 (centres undefined)	71.3*	x	x	4.1
SMILES	CSN inh	TPT1 inhibitor	Rtt109 Vps75	HNF4A DNA FP
COCCNc1nc(Oc2cccc3ccccc23)c2sccc2n1	1.8	x	x	3.3
Cc1ccc2sc(NNC(=O)C3=COCCO3)nc2c1C	2.4	-2.6	59.4*	2.0
Cc1cc2cc(C(c3nnnn3C(C)(C)C)N(Cc3ccco3)CC3CCCO3)c(=O)[nH]c2cc1C (centres undefined)	6.6	2.2	10.0	42.7*
CCOC(=O)C(C)Sc1ncc(-c2ccc(Cl)cc2)cn1 (centres undefined)	2.3	-2.9	-12.1	72.9*
O=C1N/C(=N\S(=O)(=O)Cc2ccccc2)S/C1=C/c1cccc([N+](=O)[O-])c1	4.2	-1.0	15.7	1.8
CC(=O)OC[C@@H]1CN(Cc2ccccc2)C[C@H](n2cnc3c(NC4CCCC4)ncnc32)O1	2.0	x	x	5.1
Cc1ccc(NC(=O)Cn2sc3nc(C)cc(C)c3c2=O)c(Cl)c1	2.4	6.0	154.2*	1.9

Screening results deposited in PubChem by several laboratories.
